Test results published in ChEMBL document CHEMBL1250477, “Reverse engineering truncations of an antimicrobial peptide dimer to identify the origins of potency and broad spectrum of action” (J Med Chem, 2010).
Converted amounts (≈) assume the structure as drawn. The source made the active and inactive calls. No cut-off for these calls is given here.

Key:
Escherichia coli [1] = assay: Drug uptake in Escherichia coli ML35p outer membrane assessed as increase in fluorescence of N-phenylnaphthylamine at 10 uM measured for 10 mins; format: ADME, organism-based; details: in vivo
In short: (§1)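 NPN uptake: mid-log cells washed and resuspended in 5 mM glucose/5 mM HEPES pH 7.2. Peptide added to 10 μM final, with 10 μM NPN. Fluorescence (ex 350 nm, em 420 nm) monitored for 10 min.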

Escherichia coli [2] = assay: Drug uptake in Escherichia coli ML35p inner membrane assessed as increase in fluorescence of propidium iodide at 10 uM measured for 10 mins; format: ADME, organism-based; details: in vivo
In short: (§2)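 PI uptake: mid-log cells washed and resuspended in 5 mM glucose/5 mM HEPES pH 7.2. Peptide added to 10 μM final, with 2.7 μM propidium iodide. Fluorescence (ex 535 nm, em 617 nm) followed for 10 min; lag before rise read from trace.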

Escherichia coli [3] = assay: Drug uptake in Escherichia coli ML35p inner membrane assessed as lag time at 10 uM; format: ADME, organism-based; details: in vivo; in short: as §2
Escherichia coli [4] = assay: Drug uptake in Escherichia coli ML35p inner membrane assessed as time required to permeabilize to inner membrane at 10 uM; format: ADME, organism-based; details: in vivo; in short: as §2
Escherichia coli [5] = assay: Drug uptake in Escherichia coli ML35p outer membrane assessed as time required to permeabilize to outer membrane at 10 uM; format: ADME, organism-based; details: in vivo; in short: as §1
Escherichia coli [6] = assay: Induction of morphological changes in Escherichia coli ML35p assessed as thin filamentous phenotype at MIC concentration after 18 hrs using propidium iodide/Syto9 staining by microscopic analysis; format: functional, organism-based
In short: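 Incubated overnight (18 h) with peptide at its MIC, 37 °C, 200 rpm. Stained 15 min with PI (2.7 μM) and Syto 9 (6 μM), smeared, heat-fixed and imaged under Syto and PI filters. Untreated cells as control.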

Escherichia coli [7] = assay: Antibacterial activity against Escherichia coli ML35p after 18 hrs; format: functional
In short: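 Broth microdilution, modified MIC method for cationic peptides. Overnight culture diluted in Mueller Hinton broth to 10⁵ CFU/mL; peptide added from 10× stock in 0.2% BSA/0.01% acetic acid. MIC = lowest concentration inhibiting measurable growth. Triplicates, repeated at least twice.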

Staphylococcus aureus [8] = assay: Antibacterial activity against vancomycin/methicillin-resistant Staphylococcus aureus ATCC 700699 after 18 hrs; format: functional; details: ATCC 700699, 18 h
In short: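 Modified broth microdilution for cationic peptides. Overnight cells were diluted in Mueller Hinton broth to 10⁵ CFU/mL, and peptide was added from a 10× stock in 0.2% BSA/0.01% acetic acid. MIC = lowest concentration inhibiting measurable growth. Triplicates, repeated at least twice.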

Escherichia coli [9] = assay: Ratio of MBC to MIC for Escherichia coli ML35p; format: functional
In short: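 MBC per CLSI: 100 μL from each clear MIC well plated on MH agar in triplicate, 18 h incubation; MBC = lowest concentration preventing growth of 99.9% of bacteria. Ratio taken as MBC/MIC. Two independent experiments in triplicate.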

Escherichia coli [10] = assay: Antibacterial activity against Escherichia coli ML35p assessed as reduction of colony forming units at 4 times MIC concentration after 5 mins; format: functional; design: scale not given: the % may be the effect or the level left
In short: (§3)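 Time-kill: overnight culture diluted in MH broth to 10⁵ CFU/mL. 1 mL exposed to peptide at 4× MIC, or water as control, at 37 °C, 200 rpm. At time points, aliquots diluted and plated on MH agar. Colonies counted after 20 h at 37 °C. Time to ~95% kill estimated.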

Escherichia coli [11] = assay: Antibacterial activity against Escherichia coli ML35p assessed as reduction of colony forming units at 4 times MIC concentration after 40 mins; format: functional; design: scale not given: the % may be the effect or the level left; in short: as §3
Escherichia coli [12] = assay: Antibacterial activity against Escherichia coli ML35p assessed as reduction of colony forming units at 4 times MIC concentration after 20 mins; format: functional; design: scale not given: the % may be the effect or the level left; in short: as §3
Staphylococcus aureus [13] = assay: Ratio of MBC to MIC for vancomycin/methicillin-resistant Staphylococcus aureus ATCC 700699; format: functional
In short: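 For MBC, 100 μL from each clear well was plated on MH agar in triplicate and incubated for 18 h. MBC = lowest concentration preventing growth of 99.9% of bacteria. The ratio is MBC divided by MIC. Two independent experiments.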

CC(=O)NCC(=O)N/C(=C/c1ccccc1)C(=O)N[C@@H](CCCNC(=N)N)C(=O)N[C@@H](CCCCN)C(=O)N/C(=C/c1ccccc1)C(=O)N[C@@H](Cc1c[nH]cn1)C(=O)N[C@@H](CCCCN)C(=O)N/C(=C\c1ccccc1)C(=O)N[C@@H](Cc1c[nH]c2ccccc12)C(=O)N[C@@H](C)C(=O)NCCCC[C@H](NC(=O)[C@H](C)NC(=O)[C@H](Cc1c[nH]c2ccccc12)NC(=O)/C(=C\c1ccccc1)NC(=O)[C@H](CCCCN)NC(=O)[C@H](Cc1c[nH]cn1)NC(=O)/C(=C\c1ccccc1)NC(=O)[C@H](CCCCN)NC(=O)[C@H](CCCNC(=N)N)NC(=O)/C(=C\c1ccccc1)NC(=O)CNC(C)=O)C(N)=O [listing 1 of 2 here]
Drug uptake (Escherichia coli [1]): Active
Drug uptake (Escherichia coli [2]): Active
Time (Escherichia coli [3]): 2.5 min
Time (Escherichia coli [4]): 230 s
Time (Escherichia coli [5]): 150 s

CC(=O)NCC(=O)N[C@@H](CCCCN)C(=O)N/C(=C/c1ccccc1)C(=O)N[C@@H](Cc1c[nH]cn1)C(=O)N[C@@H](CCCCN)C(=O)N/C(=C\c1ccccc1)C(=O)N[C@@H](Cc1c[nH]c2ccccc12)C(=O)N[C@@H](C)C(=O)NCCCC[C@H](NC(=O)[C@H](C)NC(=O)[C@H](Cc1c[nH]c2ccccc12)NC(=O)/C(=C\c1ccccc1)NC(=O)[C@H](CCCCN)NC(=O)[C@H](Cc1c[nH]cn1)NC(=O)/C(=C\c1ccccc1)NC(=O)[C@H](CCCCN)NC(=O)CNC(C)=O)C(N)=O [listing 1 of 2 here]
Drug uptake (Escherichia coli [1]): Active
Drug uptake (Escherichia coli [2]): Not Active

CC(=O)NCC(=O)N[C@@H](CCCNC(=N)N)C(=O)N[C@H](CCCCN)C(=O)N/C(=C/c1ccccc1)C(=O)N[C@@H](Cc1c[nH]cn1)C(=O)N[C@H](CCCCN)C(=O)N/C(=C\c1ccccc1)C(=O)N[C@@H](Cc1c[nH]c2ccccc12)C(=O)N[C@@H](C)C(=O)NCCCC[C@@H](NC(=O)[C@H](C)NC(=O)[C@H](Cc1c[nH]c2ccccc12)NC(=O)/C(=C\c1ccccc1)NC(=O)[C@@H](CCCCN)NC(=O)[C@H](Cc1c[nH]cn1)NC(=O)/C(=C\c1ccccc1)NC(=O)[C@@H](CCCCN)NC(=O)[C@@H](CCCNC(=N)N)NC(=O)CNC(C)=O)C(N)=O
Activity (Escherichia coli [6]): Active

CC(=O)NCC(=O)N[C@@H](CCCNC(=N)N)C(=O)N[C@@H](CCCCN)C(=O)N/C(=C/c1ccccc1)C(=O)N[C@@H](Cc1c[nH]cn1)C(=O)N[C@@H](CCCCN)C(=O)N/C(=C\c1ccccc1)C(=O)N[C@@H](Cc1c[nH]c2ccccc12)C(=O)N[C@@H](C)C(=O)NCCCC[C@H](NC(=O)[C@H](C)NC(=O)[C@H](Cc1c[nH]c2ccccc12)NC(=O)/C(=C\c1ccccc1)NC(=O)[C@H](CCCCN)NC(=O)[C@H](Cc1c[nH]cn1)NC(=O)/C(=C\c1ccccc1)NC(=O)[C@H](CCCCN)NC(=O)[C@H](CCCNC(=N)N)NC(=O)CNC(C)=O)C(N)=O [listing 1 of 2 here]
Drug uptake (Escherichia coli [1]): Active
Drug uptake (Escherichia coli [2]): Not Active

CC(=O)NCC(=O)N[C@@H](CCCCN)C(=O)N/C(=C/c1ccccc1)C(=O)N[C@@H](Cc1c[nH]cn1)C(=O)N[C@@H](CCCCN)C(=O)N/C(=C\c1ccccc1)C(=O)N[C@@H](Cc1c[nH]c2ccccc12)C(=O)N[C@@H](C)C(=O)NCCCC[C@H](NC(=O)[C@H](C)NC(=O)[C@H](Cc1c[nH]c2ccccc12)NC(=O)/C(=C\c1ccccc1)NC(=O)[C@H](CCCCN)NC(=O)[C@H](Cc1c[nH]cn1)NC(=O)/C(=C\c1ccccc1)NC(=O)[C@H](CCCCN)NC(=O)CNC(C)=O)C(N)=O [listing 2 of 2 here]
MBC (Escherichia coli [7]): 15 µM (≈ 33.4 µg/mL)
MIC (Escherichia coli [7]): 10 µM (≈ 22.3 µg/mL)
MIC (Staphylococcus aureus [8]): > 100 µM
Ratio (Escherichia coli [9]): 1.5
Activity (Escherichia coli [10]): 50%
Activity (Escherichia coli [11]): 95%

CC(=O)NCC(=O)N[C@H](CCCCN)C(=O)N/C(=C\c1ccccc1)C(=O)N[C@@H](Cc1c[nH]c2ccccc12)C(=O)N[C@@H](C)C(=O)NCCCC[C@@H](NC(=O)[C@H](C)NC(=O)[C@H](Cc1c[nH]c2ccccc12)NC(=O)/C(=C\c1ccccc1)NC(=O)[C@@H](CCCCN)NC(=O)CNC(C)=O)C(N)=O [PEPTIDE A]
MIC (Escherichia coli [7]): > 100 µM
MIC (Staphylococcus aureus [8]): > 100 µM

CC(=O)NCC(=O)N[C@@H](Cc1c[nH]cn1)C(=O)N[C@H](CCCCN)C(=O)N/C(=C\c1ccccc1)C(=O)N[C@@H](Cc1c[nH]c2ccccc12)C(=O)N[C@@H](C)C(=O)NCCCC[C@@H](NC(=O)[C@H](C)NC(=O)[C@H](Cc1c[nH]c2ccccc12)NC(=O)/C(=C\c1ccccc1)NC(=O)[C@@H](CCCCN)NC(=O)[C@H](Cc1c[nH]cn1)NC(=O)CNC(C)=O)C(N)=O
MIC (Escherichia coli [7]): > 100 µM
MIC (Staphylococcus aureus [8]): > 100 µM

CC(=O)NCC(=O)N/C(=C/c1ccccc1)C(=O)N[C@@H](CCCNC(=N)N)C(=O)N[C@H](CCCCN)C(=O)N/C(=C/c1ccccc1)C(=O)N[C@@H](Cc1c[nH]cn1)C(=O)N[C@H](CCCCN)C(=O)N/C(=C\c1ccccc1)C(=O)N[C@@H](Cc1c[nH]c2ccccc12)C(=O)N[C@@H](C)C(=O)NCCCC[C@@H](NC(=O)[C@H](C)NC(=O)[C@H](Cc1c[nH]c2ccccc12)NC(=O)/C(=C\c1ccccc1)NC(=O)[C@@H](CCCCN)NC(=O)[C@H](Cc1c[nH]cn1)NC(=O)/C(=C\c1ccccc1)NC(=O)[C@@H](CCCCN)NC(=O)[C@@H](CCCNC(=N)N)NC(=O)/C(=C\c1ccccc1)NC(=O)CNC(C)=O)C(N)=O
Activity (Escherichia coli [6]): Active

CC(=O)NCC(=O)N[C@H](CCCCN)C(=O)N/C(=C/c1ccccc1)C(=O)N[C@@H](Cc1c[nH]cn1)C(=O)N[C@H](CCCCN)C(=O)N/C(=C\c1ccccc1)C(=O)N[C@@H](Cc1c[nH]c2ccccc12)C(=O)N[C@@H](C)C(=O)NCCCC[C@@H](NC(=O)[C@H](C)NC(=O)[C@H](Cc1c[nH]c2ccccc12)NC(=O)/C(=C\c1ccccc1)NC(=O)[C@@H](CCCCN)NC(=O)[C@H](Cc1c[nH]cn1)NC(=O)/C(=C\c1ccccc1)NC(=O)[C@@H](CCCCN)NC(=O)CNC(C)=O)C(N)=O
Activity (Escherichia coli [6]): Active

CC(=O)NCC(=O)N[C@@H](CCCNC(=N)N)C(=O)N[C@@H](CCCCN)C(=O)N/C(=C/c1ccccc1)C(=O)N[C@@H](Cc1c[nH]cn1)C(=O)N[C@@H](CCCCN)C(=O)N/C(=C\c1ccccc1)C(=O)N[C@@H](Cc1c[nH]c2ccccc12)C(=O)N[C@@H](C)C(=O)NCCCC[C@H](NC(=O)[C@H](C)NC(=O)[C@H](Cc1c[nH]c2ccccc12)NC(=O)/C(=C\c1ccccc1)NC(=O)[C@H](CCCCN)NC(=O)[C@H](Cc1c[nH]cn1)NC(=O)/C(=C\c1ccccc1)NC(=O)[C@H](CCCCN)NC(=O)[C@H](CCCNC(=N)N)NC(=O)CNC(C)=O)C(N)=O [listing 2 of 2 here]
MBC (Escherichia coli [7]): 10 µM (≈ 25.4 µg/mL)
MIC (Escherichia coli [7]): 5 µM (≈ 12.7 µg/mL)
MIC (Staphylococcus aureus [8]): > 100 µM
Ratio (Escherichia coli [9]): 2
Activity (Escherichia coli [10]): 50%
Activity (Escherichia coli [12]): 95%

CC(=O)NCC(=O)N/C(=C/c1ccccc1)C(=O)N[C@@H](CCCNC(=N)N)C(=O)N[C@@H](CCCCN)C(=O)N/C(=C/c1ccccc1)C(=O)N[C@@H](Cc1c[nH]cn1)C(=O)N[C@@H](CCCCN)C(=O)N/C(=C\c1ccccc1)C(=O)N[C@@H](Cc1c[nH]c2ccccc12)C(=O)N[C@@H](C)C(=O)NCCCC[C@H](NC(=O)[C@H](C)NC(=O)[C@H](Cc1c[nH]c2ccccc12)NC(=O)/C(=C\c1ccccc1)NC(=O)[C@H](CCCCN)NC(=O)[C@H](Cc1c[nH]cn1)NC(=O)/C(=C\c1ccccc1)NC(=O)[C@H](CCCCN)NC(=O)[C@H](CCCNC(=N)N)NC(=O)/C(=C\c1ccccc1)NC(=O)CNC(C)=O)C(N)=O [listing 2 of 2 here]
MBC (Escherichia coli [7]): 5 µM (≈ 14.1 µg/mL)
MIC (Escherichia coli [7]): 2.5 µM (≈ 7.07 µg/mL)
MBC (Staphylococcus aureus [8]): 7.5 µM (≈ 21.2 µg/mL)
MIC (Staphylococcus aureus [8]): 5 µM (≈ 14.1 µg/mL)
Ratio (Escherichia coli [9]): 2
Ratio (Staphylococcus aureus [13]): 1.5
Activity (Escherichia coli [10]): 96%
